# M5 PAM: human M5 muscarinic receptor positive allosteric modulators, primary screen, CHO-K1 cells, Fluo-8 calcium fluorescence | Muscarinic acetylcholine receptor M5 (Homo sapiens), P08912 | CHO-K1 hM5, ACh EC20 PAM; 0% = ACh EC20, 100% = ACh EC100 | activation, % at 3 µM | actives 0.3% (n = 360,000) | AID 624038, 2012;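 active = activation above the run cutoff, the mean activation of all test compounds plus 3 SD, cut at about 18% in these data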
#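 System: CHO-K1 hM5 cells. Reagent: acetylcholine, EC20 level. Compound dosing: single dose, 3 µM nominal final test concentration. Timing: Post-acetylcholine fluorescence recording 140 s. Detection: Fluo-8 calcium fluorescence. Read-out: % activation, ACh-normalized. Benchmarks: ACh EC20 and EC100 wells. Repeats: singlicate, one well per test compound.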
# M4 PAM: human M4 muscarinic receptor positive allosteric modulators, primary screen, CHO-K1 cells, Fluo-8 calcium fluorescence | CHO-K1 hM4/Gqi5, ACh EC20; 0% = ACh EC20, 100% = maximal ACh | activation, % at 3 µM | actives 0.4% (n = 360,000) | AID 624126, 2012;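 active = activation above its plate's cutoff, the mean activation of sample wells plus 3 SD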
# Target sequence (P08173 whole entry, looked up): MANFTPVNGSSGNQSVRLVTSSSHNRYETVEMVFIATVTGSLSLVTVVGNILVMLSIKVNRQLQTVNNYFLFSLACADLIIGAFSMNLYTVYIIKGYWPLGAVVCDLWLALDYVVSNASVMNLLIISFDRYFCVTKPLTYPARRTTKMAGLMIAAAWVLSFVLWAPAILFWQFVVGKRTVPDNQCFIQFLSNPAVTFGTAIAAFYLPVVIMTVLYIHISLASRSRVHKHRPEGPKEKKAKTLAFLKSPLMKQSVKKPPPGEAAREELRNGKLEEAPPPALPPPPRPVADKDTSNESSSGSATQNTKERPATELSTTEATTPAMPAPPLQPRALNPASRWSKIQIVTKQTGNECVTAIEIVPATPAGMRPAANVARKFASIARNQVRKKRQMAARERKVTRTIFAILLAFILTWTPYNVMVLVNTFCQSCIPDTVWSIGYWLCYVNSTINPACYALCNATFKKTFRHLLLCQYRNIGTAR
# M4 ag: human M4 muscarinic receptor agonists, primary screen, CHO-K1 cells, Fluo-8 calcium fluorescence; CHO-K1 hM4/Gqi5; vehicle 0%, full acetylcholine response 100%; activation, % at 3 µM; actives 0.14% (n = 360,000);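 active = activation above the run mean over all test wells plus 3 SD, cut at about 32% in these data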;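 also: peak over basal fluorescence ratio per well then scaled between controls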
# M5 ag: human M5 muscarinic receptor agonists, primary screen, CHO-K1 cells, Fluo-8 calcium fluorescence | Muscarinic acetylcholine receptor M5 (Homo sapiens), P08912 | CHO-K1 hM5 cells; 0% DMSO wells, 100% maximal acetylcholine response | activation, % at 3 µM | actives 0.19% (n = 360,000);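 active = activation above the run's mean over test compounds plus 3 SD, cut at about 23% in these data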;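 also: signal is peak over basal fluorescence ratio across the kinetic read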
# M4 antag: human M4 muscarinic receptor antagonists, primary screen, CHO cells, Fluo-8 calcium fluorescence. CHO-hM4 cells, ACh EC80. inhibition, % at 3 µM. actives 0.73% (n = 360,000);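 active = inhibition above its plate's cutoff, the mean inhibition of sample wells plus 3 SD, cut at about 27% in these data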
# M5 antag: human M5 muscarinic receptor antagonists, primary screen, CHO cells, Fluo-8 calcium fluorescence | CHO-hM5 cells, ACh EC80 | inhibition, % at 3 µM | actives 0.59% (n = 360,000) | AID 624040, 2012;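 active = inhibition above a per-plate cutoff, the mean of that plate's test compounds plus 3 SD, cut at about 27% in these data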
# Numbers stand for hits; - = inactive. Shown are actives, neighbours in structure and some others; about 1.9% of the full set was active somewhere.
SMILES,M5 PAM,M4 PAM,M4 ag,M5 ag,M4 antag,M5 antag
Cc1ccc(CN2C3CCCC2CC(NC(=O)c2ccc(F)cc2)C3)cc1 (stereo not drawn),-,-,-,-,-,-
COCCCNc1cc(C)nc2ccccc12,-,-,-,-,-,-
C=C1SC(Nc2c(C)cccc2C)=NC12CCCCC2,-,-,-,-,29,-
C/C(=N/OC(=O)c1c(-c2c(Cl)cccc2Cl)noc1C)c1cnccn1,-,-,-,-,-,-
CCOC(=O)C1CCCN(c2cc(=O)n(Cc3ccc(F)cc3)c(=O)[nH]2)C1 (stereo not drawn),-,-,-,24,-,-
O=S(=O)(Nc1cc(Sc2ncn[nH]2)c(O)c2ccccc12)c1ccccc1,-,-,-,-,-,28
CCN(CC)CCCNc1nc2ccccc2c2[nH]c3ccc(OC)cc3c12,-,-,-,-,-,-
OC[C@H]1O[C@@H](c2nc(-c3ccc(C4OCCO4)cc3)no2)[C@H](O)[C@@H]1O,-,-,-,-,-,-
COc1ccc(N2CCN(C(=O)c3cc(=O)c4ccc(C)cc4o3)CC2)cc1,-,-,-,-,-,-
CCN(CC)CCC=C(c1cccs1)c1cccs1,-,-,-,-,47.5,28.2
Oc1ccc(/C=N/Nc2ccc(C(F)(F)F)cn2)cc1,-,-,-,-,-,-
Nc1cc(=O)[nH]c(SCCOc2ccccc2)n1,-,-,-,-,-,27
CC1CCCCN1C(=S)Nc1ccc(S(=O)(=O)N2CCCCC2)cc1 (stereo not drawn),-,-,-,-,-,-
CC(Cc1ccccn1)NC(=O)c1ccc(OC2CCN(Cc3ccccn3)CC2)cc1 (stereo not drawn),-,18.0,-,-,-,-
CCN(c1ccccc1)S(=O)(=O)c1cc(C(=O)O)ccc1C,-,17,-,-,-,-
CCCCc1c(-c2ccccc2)ncn1CCc1ccccc1OC,-,-,-,-,-,-
CCN(CC)c1ccc(/C=C(\C#N)C(N)=O)cc1,-,-,-,-,-,-
Cc1ccc(C2=NNC(C(O)C(O)C(O)CO)S2)cc1 (stereo not drawn),30,-,-,-,-,-
O=C(NC1CCN(Cc2ccccc2)CC1)C1COc2ccccc2O1 (stereo not drawn),-,-,-,-,-,64
Cc1ccc(NS(=O)(=O)c2ccc(C(=O)N3CC(C)OC(C)C3)cc2)cc1 (stereo not drawn),-,-,-,30.9,-,-
Nc1[nH]n2c(=O)cc(-c3ccccc3)nc2c1N=Nc1ccc(S(N)(=O)=O)cc1,19.3,-,-,-,-,-
Cc1ccccc1OCC(=O)NNC(=O)Cn1[nH]c(=O)c2ccccc2c1=O,-,-,-,-,-,-
OC(CNCC#Cc1ccccc1)c1ccccc1 (stereo not drawn),-,-,-,-,-,-
CCN1CCN(CC(=O)Nc2ccc3c(c2)OCO3)C(=O)C1=O,-,-,-,-,-,-
COc1ccc(NS(=O)(=O)c2ccc(O)c(NC(=O)c3ccc(S(=O)(=O)N4CCCC4)cc3)c2)cc1,-,-,-,-,-,-
COc1ccc(N(CC(=O)N/N=C/c2cc(Br)c(C)o2)S(=O)(=O)c2ccc(NC(C)=O)cc2)cc1,-,-,-,-,-,-
O[C@@H]1CN(CC2CCCCC2)[C@@H](c2ccccc2)C[C@H]1n1cc(-c2ccc(F)cc2)nn1,-,-,-,-,-,-
CC(C)C(O)(CC#CCN1CCCC1)c1ccccc1 (stereo not drawn),-,-,-,-,49.4,42.4
CCN(CC)S(=O)(=O)c1ccc(OCCNS(C)(=O)=O)cc1,-,-,-,-,-,29
